Screening data from PubChem BioAssay.
Compounds with a hit are over-represented: about 2.3% of the library has one in this group of screens.
UCH37 inh = inhibitors of human UCH37 deubiquitinase, primary screen, biochemical, Ub-AMC cleavage, fluorescence | purified proteasome/UCH37 | inhibition, % (test concentration not listed) | 330,000 compounds, 0.33% hits | AID 588478, 2011;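 active means mean inhibition over replicate wells above about 20%, limit read from the data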;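 further: 0% = compound-free wells with enzyme and 100% = wells lacking proteasome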
Target sequence (Q9Y5K5 whole entry, looked up): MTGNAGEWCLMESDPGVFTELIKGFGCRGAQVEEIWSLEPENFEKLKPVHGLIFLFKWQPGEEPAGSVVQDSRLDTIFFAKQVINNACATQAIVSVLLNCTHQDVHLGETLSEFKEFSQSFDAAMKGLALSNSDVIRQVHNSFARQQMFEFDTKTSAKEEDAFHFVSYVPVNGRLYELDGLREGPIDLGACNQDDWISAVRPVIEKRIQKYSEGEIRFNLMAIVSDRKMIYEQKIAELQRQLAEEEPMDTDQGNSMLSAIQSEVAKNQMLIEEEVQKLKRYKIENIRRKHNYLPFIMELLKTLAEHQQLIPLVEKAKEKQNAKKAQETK
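assay system = human UCH37 enzyme supplied as purified proteasome complex | amount = proteasome at 0.15 nM in the dispensed enzyme solution | schedule = 30 min compound-proteasome preincubation then 25 min substrate reaction, room temperature | measured by = fluorescence, ex 355 nm, em 460 nm | benchmarks = no-proteasome wells (full inhibition) and compound-free wells (no inhibition)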
PREPL inh = PREPL enzyme inhibitors, primary screen, biochemical, fluorescence polarization; Prolyl endopeptidase-like (Homo sapiens), Q4J6C6; recombinant PREPL, fluorescence polarization activity-based probe; inhibition, % at 5.96 µM; 320,000 compounds, 0.68% hits; AID 2751, 2010; in the data active means inhibition above about 43%;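 further: 0% = enzyme with DMSO and 100% = wells lacking enzyme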
PP5 primary = PP5 phosphatase inhibitors, primary screen, biochemical, fluorescence; Serine/threonine-protein phosphatase 5 (Homo sapiens), P53041; purified PP5c, OMFP substrate fluorescence; inhibition, % at 6.7 µM; 320,000 compounds, 0.18% hits; AID 1987, 2009;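 active means inhibition above the campaign's mean inhibition across all tested compounds plus 3 SD, cut at about 9.5% in these data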;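 further: 0% = DMSO only and 100% = 100 µM cantharidin control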
UBC13 inh = UBC13 polyubiquitin chain formation inhibitors, primary screen, biochemical, TR-FRET, uHTS. 330,000 compounds, 0.47% hits. Ubiquitin-conjugating enzyme E2 N (Homo sapiens), P61088. AID 485273, 2010. inhibition, % at 20 µM; in the data active means inhibition above about 45%, passing the limit was not always enough; inconclusive means no clear call, values can overlap the other calls
Target sequence (P61088 whole entry, looked up): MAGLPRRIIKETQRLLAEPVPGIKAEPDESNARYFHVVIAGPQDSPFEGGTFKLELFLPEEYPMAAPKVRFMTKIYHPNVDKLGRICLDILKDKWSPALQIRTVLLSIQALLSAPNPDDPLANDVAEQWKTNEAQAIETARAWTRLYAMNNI
PP1 counter = PP1-alpha phosphatase inhibitors, primary screen, counter-screen for PP5 inhibitor project, biochemical, fluorescence, OMFP substrate, single point. inhibition, % at 6.7 µM. Serine/threonine-protein phosphatase PP1-alpha catalytic subunit (Homo sapiens), P62136. 320,000 compounds, 0.9% hits. purified PP1alpha;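 active means inhibition above the mean inhibition of all tested compounds plus 3 SD, computed separately for each screening campaign, cut at about 15% in these data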
Fh CTSL1 inh = Fasciola hepatica cathepsin L1 inhibitors, primary screen, counter-screen for PFM18AAP inhibitor project, biochemical, QFRET, fluorogenic peptide substrate. 300,000 compounds, 0.49% hits. AID 1906, 2009. inhibition, % at 5.96 µM. recombinant F. hepatica cathepsin L1, Z-Leu-Arg-MCA fluorescence;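 active means inhibition above the mean of all tested compounds plus 3 SD, set per screening campaign, cut at about 17% in these data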;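 further: 0% = plate median of test compound wells and 100% = 1 µM Z-Phe-Ala-diazomethylketone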
Casp3 counter = CASP3 inhibitor validation, counterassay for project on UBE2N polyubiquitination blockers, biochemical, one dose. shares compounds with UBC13 inh. Recombinant caspase-3, Caspase-Glo 3/7 luminescence, 60 min. inhibition, % at 20 µM. 1,400 compounds, 4% hits;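 active means mean inhibition across replicates above about 26%, limit read from the data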;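 further: plate controls were DMSO with caspase-3 for no effect and DMSO wells lacking enzyme for full effect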
UBC13 conf = UBC13 polyubiquitination inhibitors, single-point retest, confirmation, biochemical, TR-FRET, single concentration | shares compounds with UBC13 inh | 1,400 compounds, 68% hits | inhibition, % at 10 µM; in the data active means inhibition above about 45%; inconclusive means no clear call, values can overlap the other calls
* hit, by the source's call; ? = inconclusive; / = no result given.

SMILES	UCH37 inh	PREPL inh	PP5 primary	UBC13 inh	PP1 counter	Fh CTSL1 inh	Casp3 counter	UBC13 conf
COc1ccc(C=NNC(=O)c2cccc([N+](=O)[O-])c2)cc1O	4.7	/	/	/	/	/	/	/
O=S(=O)(N=CN1CCOCC1)c1ccc(Cl)cc1	0.4	/	/	/	/	/	/	/
Cc1cccc(C(=O)Oc2ccc(C=NNC(=O)c3ccccc3O)cc2)c1	-124.2	/	/	/	/	/	/	/
COc1ccc(OCC(=O)Nc2ccc(N3CCOCC3)cc2)cc1	1.9	23.9	1.1	8.1	0.9	-0.8	/	/
CN(Cc1ccccc1)C(=O)COC(=O)c1cc(-c2ccc(Cl)s2)nc2ccccc12	-102.5	-19.7	1.6	51.3*	-1.2	0.3	-1.6	?
CCOC(=O)c1cc(-c2ccc(OC)cc2F)nc2c1c(C)nn2CCC#N	-171.4	-0.7	5.0	48.8*	3.1	-0.7	-2.8	43.5
Cc1ccccc1OCc1n(CC(=O)OC2CC(C)CCC2C(C)C)c2ccccc2[n+]1C (stereo not drawn)	5.5	14.5	1.7	55.4*	10.3	-2.1	0.7	97.6*
Cc1ccc(C(=O)N/C(=C\c2ccc(-c3ccc(Cl)cc3)o2)C(=O)NCCCN(C)C)cc1	-37.1	10.1	-0.1	47.4*	-2.4	7.0	-3.3	70.1*
Cc1cccc(/C=C2/Sc3ccc(C(=O)NCCN4CCCC4)cc3NC2=O)c1	7.2	17.9	4.2	59.5*	7.2	2.6	2.9	94.0*
COc1ccc2nc(C)cc(N/N=C/c3ccc(F)cc3)c2c1	/	23.4	2.8	97.0*	5.8	0.7	-0.7	113.4*
Cc1ccc2nc(N(CCCN(C)C)C(=O)c3ccc4c(c3)CCCC4)sc2c1	1.1	-11.2	1.6	66.2*	6.5	2.7	0.0	68.6*
Cc1nc(N)sc1C(=O)N/N=C/c1ccco1	/	-1.4	-0.9	72.3*	-2.2	1.6	24.6	62.7*
N#Cc1c(-c2ccccc2)cc(-c2cccs2)nc1SCC(=O)O	-66.6	12.8	-0.6	1.1	7.8	0.4	/	/
CCCCOc1ccc(CNn2c(C)nc3ccccc3c2=O)cc1	-0.3	1.9	1.6	74.7*	2.2	0.6	0.2	82.5*
COC(=O)c1ccc(C=NNc2nc(N3CCCCC3)nc(N3CCCCC3)n2)cc1	0.1	/	/	/	/	/	/	/
CC(=O)NC(c1cc(Cl)c2ccccc2c1O)C(C)C (stereo not drawn)	0.2	1.7	0.7	80.9*	-3.0	/	-3.8	56.4*
O=C(NCc1ccccc1)C1=C[C@H](c2coc3ccccc3c2=O)C[C@H](OCc2ccc(CO)cc2)O1	3.4	11.2	1.0	-5.7	-0.4	-0.3	/	/
CC(SCc1ccccc1)C(=O)NN=Cc1ccc(OCC(=O)NCc2ccco2)cc1 (stereo not drawn)	3.8	/	/	/	/	/	/	/
COc1ccc(CCC(=O)NN=Cc2cccs2)cc1	0.9	/	/	/	/	/	/	/
Fc1ccc(Br)cc1C=NN1CCN(c2ccccc2)CC1	0.4	/	/	/	/	/	/	/
CC(=NNC(=O)C(N)=O)c1ccc(O)cc1O	7.7	/	/	/	/	/	/	/
CCOC(=O)Cc1cc(=O)n2[nH]c(C)c(-c3ccc(OC)cc3)c2n1	-3.2	17.9	-2.9	8.3	13.1	-3.7	/	/
CCCOc1ccc(C(=O)NNC(=S)NC(=O)CC)cc1	-39.0	14.6	1.4	66.4*	7.2	-4.0	-0.3	82.7*
Cc1ccc(OCC(=O)Nc2ccc(N3CCN(C(=O)c4ccc(C)cc4)CC3)cc2)cc1	0.8	9.4	2.0	0.2	-2.2	8.4	/	/
